# Experiments:
# [1] = molecular target: T1, Mitogen-activated protein kinase 14 (Homo sapiens, UniProt Q16539); assay: Inhibitory activity against Mitogen-activated protein kinase p38 alpha 2 (expressed Escherichia coli) at concentration of 500 nM
# Summary of the method: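 Activated p38 α2 (0.05 µg/well) phosphorylating myelin basic protein (10 µg/well) in 25 mM HEPES pH 7.4, 20 mM MgCl₂, 150 mM NaCl. Compounds were added from 10% DMSO in water. Reactions were started with 10 µM ATP plus 0.2 µCi [γ-33P]ATP per well, run 35 min at 32 °C, and stopped with HCl. Filter-bound ³³P was counted by scintillation.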
# [2] = molecular target: T1, Mitogen-activated protein kinase 14; assay: Inhibitory activity against Mitogen-activated protein kinase p38 alpha 2 expressed in Escherichia coli.
# [3] = system: SW1353; assay: Compound was evaluated for its ability to inhibit IL-6 production in SW1353 cells treated with cytokines IL-1 and TNF; assay type: functional, cell-based; details: Homo sapiens
# T1 sequence (Q16539 whole entry): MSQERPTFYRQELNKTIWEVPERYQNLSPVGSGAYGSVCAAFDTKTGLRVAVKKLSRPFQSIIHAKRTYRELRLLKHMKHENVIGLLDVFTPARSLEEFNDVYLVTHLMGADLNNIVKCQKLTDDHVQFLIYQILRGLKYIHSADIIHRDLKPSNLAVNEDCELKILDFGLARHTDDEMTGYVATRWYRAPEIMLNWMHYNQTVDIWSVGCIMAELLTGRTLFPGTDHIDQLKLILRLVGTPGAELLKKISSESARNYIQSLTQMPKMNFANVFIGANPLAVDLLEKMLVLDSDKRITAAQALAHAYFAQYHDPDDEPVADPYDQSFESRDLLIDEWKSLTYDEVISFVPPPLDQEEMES
Structure (SMILES),inhibition [1] [%],IC50 [2] [nM],IC50 [3] [nM]
CCC(C)(C)c1cc(NC(=O)Nc2cccc(Cl)c2Cl)on1,83,120,–
CC(C)(C)c1cc(NC(=O)Nc2cccc(Cl)c2Cl)no1,88,58,1200
CC(C)c1cc(NC(=O)Nc2cccc(Cl)c2Cl)on1,62,290,–
CC(=O)Nc1cccc(NC(=O)Nc2cc(C(C)(C)C)no2)c1,11,–,–
Cc1cc(NC(=O)Nc2cccc(Cl)c2Cl)on1,4,–,–
CC(C)(C)c1cc(NC(=O)Nc2ccc(Cl)c(Cl)c2)on1,62,220,–
CC(=O)Nc1ccc(NC(=O)Nc2cc(C(C)(C)C)no2)cc1,20,–,–
O=C(Nc1cc(C23CC4CC(CC(C4)C2)C3)no1)Nc1cccc(Cl)c1Cl,9,–,–
CCC(C)(C)c1noc(NC(=O)Nc2cccc(Cl)c2Cl)c1C,18,–,–
CC(C)(C)c1ccc(NC(=O)Nc2cccc(Cl)c2Cl)s1,82,120,–
CC(C)(C)c1cc(NC(=O)Nc2cccc(Cl)c2Cl)cs1,76,160,–
CCCCc1cc(NC(=O)Nc2cccc(Cl)c2Cl)on1,33,1100,–
O=C(Nc1cc(C2CCC2)no1)Nc1cccc(Cl)c1Cl,57,370,–
CC(C)(C)c1cc(NC(=O)Nc2ccc(Cl)cc2)on1,68,260,–
CC(C)(C)c1nnc(NC(=O)Nc2cccc(Cl)c2Cl)s1,1,–,–
Cc1c(C(C)C)noc1NC(=O)Nc1cccc(Cl)c1Cl,34,920,–
CC(C)(C)c1cc(NC(=O)Nc2ccc(C(F)(F)F)cc2)on1,77,200,–
Cc1cc(F)ccc1-c1cc(N(C(N)=O)c2c(Cl)cccc2Cl)ccc1CO,–,2,–
CC(C)(C)c1cc(NC(=O)Nc2ccc(F)cc2)on1,41,–,–

# More lines, main results first:
inhibition [1] [%],IC50 [2] [nM],Structure (SMILES),IC50 [3] [nM]
49,–,Cc1cccc(NC(=O)Nc2cc(C(C)(C)C)no2)c1C,–
36,–,CC(C)(C)c1cc(NC(=O)Nc2ccccc2C(F)(F)F)no1,–
81,120,CC(C)(C)Cc1cc(NC(=O)Nc2cccc(Cl)c2Cl)on1,–
54,–,Cc1cccc(NC(=O)Nc2cc(C(C)(C)C)on2)c1C,–
18,–,CC(=O)Nc1cccc(NC(=O)Nc2cc(C(C)(C)C)on2)c1,–
93,36,CC(C)(C)c1cc(NC(=O)Nc2cccc(Cl)c2Cl)on1,–
–,710,CC(C)(C)c1cc(NC(=O)Nc2cc(Br)cc(Br)c2)no1,–
14,–,CC(=O)Nc1ccc(NC(=O)Nc2cc(C(C)(C)C)on2)cc1,–
18,–,Cc1c(C(C)(C)C)noc1NC(=O)Nc1cccc(Cl)c1Cl,–
9,–,CC(C)(C)c1cc(NC(=O)Nc2ccc(Cl)cc2C(F)(F)F)no1,–
33,–,CC(C)(C)c1cc(NC(=O)Nc2ccccc2)no1,–
74,190,CC(C)(C)c1cc(NC(=O)Nc2ccc(F)cc2)no1,–
39,–,CC(C)(C)c1cc(NC(=O)Nc2ccc(C(F)(F)F)cc2)no1,–
